Test results: ChEMBL document CHEMBL1155217, “Synthesis and evaluation of 3-(dihydroxyboryl)benzoic acids as D,D-carboxypeptidase R39 inhibitors” (J Med Chem, 2009)
Changes are numbered by the printed parent chain.

Tests used:
[1] = target: T1, Penicillin-binding protein 2x (Streptococcus pneumoniae serotype 4 (strain ATCC BAA-334 / TIGR4)) (UniProt P14677); assay: Inhibition of penicillin-resistant Streptococcus pneumoniae 5204 PBP2X assessed as residual activity at 100 uM preincubated for 4 hrs before addition of substrate mixture of (R)-[2-(benzoylamino)propionylsulfanyl]acetic acid and 5,5'-dithiobis(2-nitrobenzoic acid)
T1 sequence (whole entry): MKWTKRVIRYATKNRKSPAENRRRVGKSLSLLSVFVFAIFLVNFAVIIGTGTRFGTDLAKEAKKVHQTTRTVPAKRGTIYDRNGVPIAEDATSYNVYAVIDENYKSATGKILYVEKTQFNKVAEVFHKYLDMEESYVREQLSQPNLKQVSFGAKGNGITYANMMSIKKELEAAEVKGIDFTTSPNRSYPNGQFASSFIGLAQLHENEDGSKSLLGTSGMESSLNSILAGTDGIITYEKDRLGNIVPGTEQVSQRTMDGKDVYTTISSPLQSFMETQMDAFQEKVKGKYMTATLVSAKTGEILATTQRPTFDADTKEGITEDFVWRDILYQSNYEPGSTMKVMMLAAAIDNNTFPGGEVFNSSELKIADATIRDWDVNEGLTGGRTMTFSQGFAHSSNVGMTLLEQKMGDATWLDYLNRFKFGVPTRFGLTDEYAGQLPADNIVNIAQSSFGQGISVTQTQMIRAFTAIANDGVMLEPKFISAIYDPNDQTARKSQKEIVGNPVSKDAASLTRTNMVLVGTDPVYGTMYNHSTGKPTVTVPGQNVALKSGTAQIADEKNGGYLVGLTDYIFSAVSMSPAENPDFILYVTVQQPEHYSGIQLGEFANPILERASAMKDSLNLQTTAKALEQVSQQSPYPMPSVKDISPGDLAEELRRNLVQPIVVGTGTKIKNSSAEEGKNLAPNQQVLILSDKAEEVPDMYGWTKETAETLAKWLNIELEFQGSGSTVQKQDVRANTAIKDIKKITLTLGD
Outline: (§1)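 PBP2x-5204 (0.6 μM) preincubated with compound in 10 mM sodium phosphate pH 7.0, 70 mM D-alanine, 0.01 mg/mL BSA, 4 h, 25 °C. S2d (final 1 mM) and DTNB (final 0.5 mM) then added. Residual activity taken from initial rate at 412 nm against uninhibited enzyme (six replicates per plate). Triplicates. IC50 by nonlinear regression.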

[2] = target: T2, Penicillin-binding protein 2X (Streptococcus pneumoniae R6) (UniProt P59676); assay: Inhibition of penicillin-sensitive Streptococcus pneumoniae R6 PBP2X assessed as residual activity at 500 uM preincubated for 60 mins before addition of substrate mixture of (R)-[2-(benzoylamino)propionylsulfanyl]acetic acid and 5,5'-dithiobis(2-nitrobenzoic acid)
T2 sequence (whole entry): T1 sequence (whole entry) with T385M
Outline: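 S. pneumoniae PBP2xR6 (0.09 μM) was preincubated with compound in 10 mM sodium phosphate pH 7.0 with 0.01 mg/mL BSA, for 60 min at 25 °C. S2d (1 mM final) and DTNB (0.5 mM final) were added, and the initial hydrolysis rate was monitored at 412 nm. Uninhibited activity (six replicates per plate) was set as 100%; assays ran in triplicate.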

[3] = target: T1, Penicillin-binding protein 2x (Streptococcus pneumoniae serotype 4 (strain ATCC BAA-334 / TIGR4)); assay: Inhibition of penicillin-resistant Streptococcus pneumoniae 5204 PBP2X assessed as residual activity at 500 uM preincubated for 4 hrs before addition of substrate mixture of (R)-[2-(benzoylamino)propionylsulfanyl]acetic acid and 5,5'-dithiobis(2-nitrobenzoic acid); outline: as §1
[4] = Solubility in sodium phosphate buffer saline of pH 7.2 at 1 mM; type: physicochemical; conditions: pH 7.2, 1000 µM
[5] = target: D-alanyl-D-alanine carboxypeptidase (Actinomadura sp. R39) (UniProt P39045); assay: Inhibition of Actinomadura sp. R39 penicillin-binding protein at 0.5 mM preincubated for 60 mins before addition of substrate mixture of (R)-[2-(benzoylamino)propionylsulfanyl]acetic acid and 5,5'-dithiobis(2-nitrobenzoic acid)
Outline: (§2)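 Purified Actinomadura R39 D,D-peptidase (3.5 nM) was preincubated with compound for 60 min at 25 °C. S2d (1 mM final) and DTNB (0.5 mM final) were then added, with 1% v/v DMF. Initial rate was read at 412 nm, corrected for enzyme-free hydrolysis, in triplicate.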

[6] = target: D-alanyl-D-alanine carboxypeptidase (Actinomadura sp. R39) (UniProt P39045); assay: Inhibition of Actinomadura sp. R39 penicillin-binding protein assessed as residual activity at 500 uM preincubated for 60 mins before addition of substrate mixture of (R)-[2-(benzoylamino)propionylsulfanyl]acetic acid and 5,5'-dithiobis(2-nitrobenzoic acid); outline: as §2
Streptococcus pneumoniae = assay: Inhibition of Streptococcus pneumoniae PBP1B assessed as residual activity at 1 mM after 60 mins by SDS-PAGE
[7] = target: D-alanyl-D-alanine carboxypeptidase (Actinomadura sp. R39, UniProt P39045); assay: Inhibition of Actinomadura sp. R39 penicillin-binding protein preincubated for 60 mins before addition of substrate mixture of (R)-[2-(benzoylamino)propionylsulfanyl]acetic acid and 5,5'-dithiobis(2-nitrobenzoic acid)
Outline: (§3)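 Purified R39 (3.5 nM) preincubated with compound in 10 mM sodium phosphate pH 7.2, 100 mM NaCl, 100 mM D-alanine, 0.01 mg/mL BSA, 60 min, 25 °C. S2d then added (final 1 mM) with DTNB (final 0.5 mM; 1% v/v DMF). Initial hydrolysis rate read at 412 nm. Spontaneous substrate hydrolysis was measured without enzyme. Triplicates. IC50 from nonlinear regression of RA across a concentration range.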

[8] = target: D-alanyl-D-alanine carboxypeptidase (Actinomadura sp. R39) (UniProt P39045); assay: Inhibition of Actinomadura sp. R39 penicillin-binding protein assessed as residual activity at 100 uM preincubated for 60 mins before addition of substrate mixture of (R)-[2-(benzoylamino)propionylsulfanyl]acetic acid and 5,5'-dithiobis(2-nitrobenzoic acid); outline: as §3
[9] = Solubility in sodium phosphate buffer saline of pH 7.2; type: physicochemical
[10] = target: T2, Penicillin-binding protein 2X (Streptococcus pneumoniae R6); assay: Inhibition of penicillin-sensitive Streptococcus pneumoniae R6 PBP2X assessed as residual activity at 100 uM preincubated for 60 mins before addition of substrate mixture of (R)-[2-(benzoylamino)propionylsulfanyl]acetic acid and 5,5'-dithiobis(2-nitrobenzoic acid)
Outline: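 PBP2x-R6 (0.09 μM) preincubated with compound in 10 mM sodium phosphate pH 7.0, 0.01 mg/mL BSA, 60 min, 25 °C. S2d (final 1 mM) and DTNB (final 0.5 mM) then added. Residual activity from initial rate at 412 nm, relative to enzyme-only wells. Triplicates. Repeated with 0.01% Triton X-100 when RA <80%.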

[11] = target: Penicillin-binding protein 2x (Streptococcus pneumoniae serotype 4 (strain ATCC BAA-334 / TIGR4), UniProt P14677); assay: Inhibition of penicillin-resistant Streptococcus pneumoniae 5204 PBP2X preincubated for 4 hrs before addition of substrate mixture of (R)-[2-(benzoylamino)propionylsulfanyl]acetic acid and 5,5'-dithiobis(2-nitrobenzoic acid); outline: as §1

Sequence of D-alanyl-D-alanine carboxypeptidase (P39045 whole entry): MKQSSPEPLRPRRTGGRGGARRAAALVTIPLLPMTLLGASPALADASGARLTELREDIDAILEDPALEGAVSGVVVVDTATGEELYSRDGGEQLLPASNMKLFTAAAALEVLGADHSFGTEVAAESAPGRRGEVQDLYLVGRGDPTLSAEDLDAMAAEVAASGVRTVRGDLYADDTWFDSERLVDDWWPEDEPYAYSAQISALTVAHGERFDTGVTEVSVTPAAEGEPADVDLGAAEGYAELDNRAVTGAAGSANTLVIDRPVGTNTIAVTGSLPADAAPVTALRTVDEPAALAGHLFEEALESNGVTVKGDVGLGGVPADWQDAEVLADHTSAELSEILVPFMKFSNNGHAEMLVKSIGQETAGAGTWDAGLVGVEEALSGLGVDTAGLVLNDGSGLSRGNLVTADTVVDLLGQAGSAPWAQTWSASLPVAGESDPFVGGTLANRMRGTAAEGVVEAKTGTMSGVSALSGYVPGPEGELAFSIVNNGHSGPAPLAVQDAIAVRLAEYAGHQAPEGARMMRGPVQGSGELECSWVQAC
Sequence of D-alanyl-D-alanine carboxypeptidase (Actinomadura sp. R39) (P39045 whole entry): as above

With `OB(O)c1ccc(Oc2ccccc2)cc1` the Activity [1] was 108%.

For `OB(O)c1ccccc1` [PHENYLBORONIC ACID], the Activity [2] was 114%, the Activity [3] was 78% and the solubility [4] was “Insoluble”. It also gave an inhibition [5] of 50%.

In the case of `CC1(C)OB(c2cccc(C(=O)O)c2)OC1(C)C`, the Activity [2] is reported as 93%, the Activity [3] is reported as 98% and the Activity [6] is reported as 38%. For the same compound, the solubility [4] was “Insoluble” and the inhibition [5] was over 50%.

Compound `COc1ccccc1C(=O)Nc1cc(B(O)O)cc(C(=O)O)c1` has an Activity (Streptococcus pneumoniae) of 82% and an IC50 [7] of 23 µM.

`CN(C)c1cccc2c(S(=O)(=O)Nc3cccc(B(O)O)c3)cccc12` showed an Activity [2] of 91%.

With `OB(O)c1ccc(-c2ccccc2)cc1` [BIPHENYLBORONIC ACID] the Activity [1] was 120%, the Activity [8] was 104% and the solubility [9] was “Insoluble”. The Activity [10] was 90%.

For `O=C(O)c1cccc(B(O)O)c1`, the IC50 [7] was 400 µM.

Compound `O=C(O)c1cc(NC(=O)c2ccccc2)cc(B(O)O)c1` has an Activity (Streptococcus pneumoniae) of 85% and an IC50 [7] of 34 µM.

In the case of `O=C(Cc1cccs1)Nc1cc(B(O)O)cc(C(=O)O)c1`, the Activity (Streptococcus pneumoniae) is reported as 53% and the IC50 [7] is reported as 78 µM.

`O=C(O)c1cc(NC(=O)c2cccs2)cc(B(O)O)c1` showed an Activity (Streptococcus pneumoniae) of 70% and an IC50 [7] of 32 µM.

Compound `O=C(O)c1ccc(B(O)O)s1` has an IC50 [11] of over 1000 µM.

With `OB(O)c1ccc(-c2ccc(B(O)O)cc2)cc1` the Activity [1] was 95%, the solubility [9] was “Insoluble” and the Activity [10] was 104%.

With `O=C(Cc1ccccc1)Nc1cc(B(O)O)cc(C(=O)O)c1` the IC50 [7] was 88 µM.

Compound `O=C(COc1ccccc1)Nc1cc(B(O)O)cc(C(=O)O)c1` has an Activity (Streptococcus pneumoniae) of 83% and an IC50 [7] of 28 µM.
